Measurements published in PubChem BioAssay.
The source made the active and inactive calls.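 Rule for the calls: active = current rise at least 3 SD above the untreated control mean in each of two repeat wells; inactive = the rest.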

These molecules were tested against Potassium voltage-gated channel subfamily KQT member 1 (Homo sapiens) (UniProt P51787) (assay: KCNQ1 activators by electrophysiology – IonWorks patch clamp, KCNQ1-CHO cells, orthogonal assay for KCNQ1 potentiator project, confirmation (AID 493184)). Conditions: automated patch clamp current, at 10 µM.
Method in brief: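 Test system: KCNQ1-expressing CHO cells. Medium: pH 7.4 external bath. Probe or stimulus: voltage step from -90 mV holding to +40 mV, 2,000 ms. Compound: 10 µM final, single point. Detection: automated perforated-patch electrophysiology. Read-out: percent current increase versus pre-compound level. Repeats: two replicates.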

Chain of Potassium voltage-gated channel subfamily KQT member 1 (Homo sapiens) (P51787 whole entry, looked up): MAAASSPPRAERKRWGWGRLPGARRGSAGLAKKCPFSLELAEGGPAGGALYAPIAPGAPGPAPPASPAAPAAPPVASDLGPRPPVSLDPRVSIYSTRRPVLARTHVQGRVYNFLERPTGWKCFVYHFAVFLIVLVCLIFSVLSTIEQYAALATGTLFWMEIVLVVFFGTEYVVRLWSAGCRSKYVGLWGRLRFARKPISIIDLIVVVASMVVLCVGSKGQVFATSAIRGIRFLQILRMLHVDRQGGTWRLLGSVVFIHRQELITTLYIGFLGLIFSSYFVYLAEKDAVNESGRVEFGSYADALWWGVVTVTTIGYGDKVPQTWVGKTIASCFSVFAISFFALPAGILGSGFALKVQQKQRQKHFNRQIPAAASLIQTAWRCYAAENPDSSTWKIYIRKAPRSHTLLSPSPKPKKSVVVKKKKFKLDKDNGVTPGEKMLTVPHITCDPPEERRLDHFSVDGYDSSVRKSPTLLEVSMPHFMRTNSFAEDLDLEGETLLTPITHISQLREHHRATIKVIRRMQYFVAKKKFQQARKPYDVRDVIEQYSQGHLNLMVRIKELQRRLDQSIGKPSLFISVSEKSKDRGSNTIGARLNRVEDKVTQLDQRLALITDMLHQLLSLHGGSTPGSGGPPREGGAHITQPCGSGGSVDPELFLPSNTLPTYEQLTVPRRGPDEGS

outcome, inactive:
CCOc1ccc(CN(CCC#N)C(=S)NC(=O)c2ccccc2)cc1
CCOC(=O)Cc1csc(NC(=S)NC(=O)c2ccccc2Br)n1
Cc1sc2nc[nH]c(=S)c2c1-c1ccccc1
O=C(O)CCCN1C(=O)C2C3c4ccccc4C(c4ccccc43)[C@@H]2C1=O (stereo not given in full)
CN1C=CC=C/C1=C1\SC(=S)N(Cc2ccccc2)C1=O
CCN1c2ccccc2-c2nc3ccccc3n2C1c1cccnc1 (stereo not given)
Cc1sc(N/N=C/c2ccco2)nc1-c1ccccc1
Cc1ccc(OCC(=O)NNC(=S)NC(=O)c2cccs2)c(C)c1
COc1cccc(-c2nnc(Nc3nc4c(F)cccc4s3)o2)c1
O=C1CC(c2ccccc2)CC(O)=C1C=Nc1ccc(O)cc1 (stereo not given)
CCn1ncc(Cl)c1C(=O)NC(=S)Nc1ccccc1Br
Oc1c(Cl)cc(Cl)cc1/C=N/c1nccs1
CCN(CC)C(=O)c1[nH]cnc1C(=O)NCC(=O)OC(C)(C)C
Cc1cc(S(=O)(=O)N2CCOCC2)ccc1OCC(=O)NCc1ccccn1
Cc1ccc2nc3c(cc(C(=O)NCC4CCCO4)c(=N)n3C3CCCC3)c(=O)n2c1 (stereo not given)
Cc1ccc2nc(C)cc(N/N=C/c3cccnc3)c2c1
CC1(C)CC(=O)C2=C(C1)N(c1cccc(Cl)c1)C(=O)NC2(C(F)(F)F)C(F)(F)F
Cc1csc(N/N=C/c2ccc([N+](=O)[O-])cc2)n1
O=C(COC(=O)C12CC3CC(CC(C3)C1)C2)NCCCc1ccccc1
O=C(Nc1ccc2[nH]c(=S)sc2c1)c1ccccc1
CC1CCc2c(sc(NS(=O)(=O)c3ccccc3)c2C(=O)OC(C)C)C1 (stereo not given)
O=C(O)C1C2CCC(O2)C1C(=O)NCCC1=CCCCC1 (stereo not given)
CCOC(=O)c1cc2c(=O)n3ccccc3nc2n(CCCOC)c1=NC(=O)c1ccncc1
CCC1CCCCN1C(=S)NC(=O)c1cccs1 (stereo not given)
Cc1cc(N2CCN(C)CC2)nc2ccc(NC(=S)NCCCN3CCc4ccccc4C3)cc12
CN(CC(=O)Nc1ccc(F)c(F)c1F)C(=O)CC1OC(=O)c2ccccc21 (stereo not given)
COc1cc2c(cc1OC)CN(C(=O)COc1ccccc1[N+](=O)[O-])CC2
OC[C@H]1O[C@H](OC[C@H]2O[C@H](OC[C@H]3O[C@H](O[C@]4(CO)O[C@H](CO)[C@@H](O)[C@@H]4O)[C@H](O)[C@@H](O)[C@@H]3O)[C@H](O)[C@@H](O)[C@H]2O)[C@H](O)[C@@H](O)[C@H]1O
COc1ccccc1C(=O)OCC(=O)Nc1ccc(Cl)cn1
Cc1ccccc1Cn1c(O)c(N=NC(=S)Nc2ccccc2F)c2ccccc21
CC(=O)NC1=C(NC2CCS(=O)(=O)C2)C(=O)c2ccccc2C1=O (stereo not given)
COc1cccc(N=Nc2ccc(O)c3ncccc23)c1
Cn1nccc1C(=O)NC(=S)Nc1cc(Cl)cc(Cl)c1
CN(C)c1ccc(-c2nn3c(-c4ccccc4Cl)nnc3s2)cc1
CC(=O)c1ccc(OCc2cc(C(=O)N(C)Cc3nc4c(C)cccc4[nH]3)no2)cc1
COC(=O)c1ccc(N2CCN(S(=O)(=O)c3ccc(Br)cc3)CC2)c([N+](=O)[O-])c1
Cc1ncc(CN2CCC(CO)(CCc3ccccc3)CC2)s1
O=C(c1ccc(-c2ccccc2)cc1)N1CCCC1
Cc1ccc2oc(C(=O)N3CCN(c4cccc(C)n4)CC3)c(C)c2c1
C/C(=N\NC(=O)C(=O)Nc1cccc(C(F)(F)F)c1)c1ccc(Cl)s1
